For data set [1], the system named is RAW264.7. Description: Cytotoxicity against mouse RAW264.7 cells assessed as effect on cell viability up to 80 uM after 24 hrs by MTT assay. The format is cell-based. To be noted: raw264.7, 24 h. In outline:
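Viability or proliferation of RAW264.7 cells was measured by MTT. Compounds were tested at up to 80 μM alongside LPS treatment for 24 h. They were made as DMSO stocks, with final DMSO below 0.2%. The assay was run to test whether lower NO reflected loss of cells.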

In data set [2] the test system is RAW264.7. Description: Antiinflammatory activity in mouse RAW264.7 cells assessed as inhibition of LPS-induced nitric oxide production after 24 hrs by Griess assay. In kind it is functional, cell-based. To be noted: RAW264.7, 24 h. In short, it runs like this: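 RAW264.7 cells were obtained from the Peking Union Medical College Cell Bank and stimulated with LPS. Nitric oxide production was measured in the presence of test compounds. Compounds were made as DMSO stocks, with final DMSO below 0.2%. IC50 values are given as mean ± SD of three independent experiments. A positive control was included.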

The structures appear in SMILES notation.

Regarding `O=c1cc(CCc2ccccc2)oc2c1[C@@H]1c3ccc4c(=O)cc(CCc5ccccc5)oc4c3O[C@@H]([C@@H]1O)[C@H]2O`, in data set [1], the Activity entry is listed as “Non-Toxic”. Moreover, the IC50 in data set [2] was determined as 8.6 µM.
With `COc1ccc(CCc2cc(=O)c3c(o2)[C@@H](O)[C@@H]2Oc4c(c(O)cc5c(=O)cc(CCc6ccc(OC)cc6)oc45)[C@H]3[C@@H]2O)cc1`, the Activity result in data set [1] is “Non-Toxic”. In addition, the IC50 in data set [2] amounted to 10.5 µM.
In the same order, the values of `COc1ccc2oc(CCc3ccc4c(c3)O[C@H]3[C@H](O)[C@@H]4c4c(oc(CCc5ccccc5)cc4=O)[C@@H]3O)cc(=O)c2c1` are “Non-Toxic” and 12 µM.
For the compound `COc1ccc2oc(CCc3ccc(OC)c4c3[C@@H]3c5c(oc(CCc6ccccc6)cc5=O)[C@@H](O)[C@H](O4)[C@H]3O)cc(=O)c2c1`, the Activity result in data set [1] is “Non-Toxic”. Moreover, in data set [2], the 50% inhibitory concentration (IC50) was determined as 8.5 µM.
With `O=c1cc(CCc2ccccc2)oc2c1[C@@H]1c3c(ccc4oc(CCc5ccccc5)cc(=O)c34)O[C@@H]([C@@H]1O)[C@H]2O`, the Activity result in data set [1] is reported as “Non-Toxic”. For the same compound, the IC50 in data set [2] was 11.5 µM.
Take `O=c1cc(CCc2ccccc2)oc2c1[C@H]1c3c(ccc4oc(CCc5ccccc5)cc(=O)c34)O[C@H]([C@H]1O)[C@@H]2O`: the Activity entry in data set [1] is given as “Non-Toxic”. Further, the IC50 in data set [2] was found to be 7.6 µM.
With `COc1ccc(CCc2cc(=O)c3c(O)c(O)c(O)c(Cl)c3o2)cc1`, the IC50 in data set [2] turned out to be 4.4 µM.
Regarding `COc1ccc2oc(CCc3ccc(OC)c4c3[C@H]3c5c(oc(CCc6ccccc6)cc5=O)[C@H](O)[C@@H](O4)[C@@H]3O)cc(=O)c2c1`, the Activity entry in data set [1] was “Non-Toxic”. In data set [2], the IC50 was found to be 8.5 µM.
For the compound `O=c1cc(CCc2ccccc2)oc2c1[C@H]1c3ccc4c(=O)cc(CCc5ccccc5)oc4c3O[C@H]([C@H]1O)[C@@H]2O`, in data set [1], the Activity entry is reported as “Non-Toxic”. For the same compound, in data set [2], the IC50 was determined as 8.8 µM.
As for `COc1ccc(CCc2cc(=O)c3c(o2)[C@H](O)[C@H]2Oc4c(OC)ccc(CCc5cc(=O)c6cc(OC)ccc6o5)c4[C@@H]3[C@H]2O)cc1`, the Activity result in data set [1] is listed as “Non-Toxic”. Moreover, the IC50 in data set [2] amounted to 7 µM.
As to `COc1ccc(CCc2cc(=O)c3c(o2)[C@@H](O)[C@@H]2Oc4ccc5oc(CCc6ccccc6)cc(=O)c5c4[C@H]3[C@@H]2O)cc1`, the Activity entry in data set [1] is reported as “Non-Toxic”. In addition, in data set [2], the IC50 is 9.3 µM.

The values are drawn from ChEMBL document CHEMBL4138239, “Anti-inflammatory Dimeric 2-(2-Phenylethyl)chromones from the Resinous Wood of Aquilaria sinensis” (J Nat Prod, 2018).
